Published values pooled from the literature.
Target: Protein kinase C epsilon type (PRKCE, Homo sapiens, UniProt Q02156)
Residues used in one study (Q02156 1-737): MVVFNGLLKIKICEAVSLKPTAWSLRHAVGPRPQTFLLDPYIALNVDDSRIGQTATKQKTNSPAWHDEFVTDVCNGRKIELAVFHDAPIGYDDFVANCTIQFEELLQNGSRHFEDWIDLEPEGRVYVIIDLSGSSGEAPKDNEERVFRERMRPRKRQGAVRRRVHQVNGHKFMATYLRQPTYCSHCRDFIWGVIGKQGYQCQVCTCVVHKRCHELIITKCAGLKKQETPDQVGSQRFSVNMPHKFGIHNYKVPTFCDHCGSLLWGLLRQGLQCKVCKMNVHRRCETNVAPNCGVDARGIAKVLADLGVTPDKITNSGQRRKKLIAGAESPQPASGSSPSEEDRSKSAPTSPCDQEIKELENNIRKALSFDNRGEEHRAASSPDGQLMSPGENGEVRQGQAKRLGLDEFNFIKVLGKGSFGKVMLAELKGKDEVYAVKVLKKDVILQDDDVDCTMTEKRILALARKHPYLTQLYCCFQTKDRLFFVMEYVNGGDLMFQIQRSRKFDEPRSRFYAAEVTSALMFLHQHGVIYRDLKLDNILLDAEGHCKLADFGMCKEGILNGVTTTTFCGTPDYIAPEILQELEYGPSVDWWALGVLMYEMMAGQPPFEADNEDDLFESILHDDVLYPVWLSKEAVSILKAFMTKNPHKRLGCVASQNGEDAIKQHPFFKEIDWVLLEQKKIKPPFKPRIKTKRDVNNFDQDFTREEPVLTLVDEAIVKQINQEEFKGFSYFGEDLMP

Compound | observed | action | method | tested at | measurement | result
C[C@H]1CC[C@H](n2c3cnccc3c3cnc(Nc4ccc5c(n4)CCN(C(=O)CO)C5)nc32)CC1 | cell-free assay |  |  | 1 µM | remaining signal | 100%
CO[C@@H]1[C@H](N(C)C(=O)c2ccccc2)C[C@H]2O[C@]1(C)n1c3ccccc3c3c4c(c5c6ccccc6n2c5c31)C(=O)NC4 | enzyme activity | inhibitor |  | 1 µM | inhibition | 92%
CCCCC(=O)Nc1ccc(-c2ccc3ncn(CCC)c(=O)c3c2)cn1 | binding |  | competition with immobilised ligand | 0.5 µM | remaining binding | 83%
Cc1ccc(NC(=O)c2ccnc(C(F)(F)F)c2)cc1-c1cc(OCCO)nc(N2CCOCC2)c1 | binding |  |  | 1 µM | remaining binding | 75%
C1=C/COCc2cc(ccc2OCCN2CCCC2)Nc2nccc(n2)-c2cccc(c2)COC/1 | binding |  |  | 0.1 µM | remaining binding | 68%
C#Cc1cnc(Nc2ccnc(CO)c2)nc1Nc1ccccc1S(C)(=O)=NC#N (stereo not drawn) | cell-free assay |  |  | 1 µM | remaining signal | 62%
CC#CC(=O)N1CCC[C@H]1c1nc(-c2ccc(C(=O)Nc3ccccn3)cc2)c2c(N)nccn12 | enzyme activity | inhibitor |  | 1 µM | inhibition | 0%
COc1ccc2oc(-c3ccc4nc(N)oc4c3)c/c(=N\c3ccccc3NC(=O)CCN)c2c1 | binding |  |  | 1 µM | remaining binding | 106%
N#Cc1ccc(NC(=O)Nc2ccccc2)cc1 | cell-free assay |  | competition with immobilised ligand | 25 µM | remaining binding | 100%
